The IC50 is the concentration needed to halve the response being measured. Lower therefore signals greater potency in that assay.

The structures appear in SMILES notation. Activity calls are given as the source filed them. The calls are words filed in the database; no cut-off is given here.

In one assay the test system is THP-1. Briefly: Cytotoxicity against PMA-stimulated human THP1 cells after 72 hrs by MTT assay. It counts as cell-based. The following applies: THP-1, 72 h. The method in brief: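 THP-1 cells grown at 37 °C, 5% CO2 in RPMI-1640 with 10% iFBS, […], penicillin and streptomycin. Differentiated to macrophages with 20 ng/mL PMA for 48 h, then 24 h in fresh medium. MTT viability assay run as for parasites but incubated at 37 °C. IC50 determined.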

The subject of assay [1] is Leishmania tropica. Nature of the assay: Potentiation of miltefosine-induced antileishmanial activity against promastigotes of multidrug-resistant Leishmania tropica assessed as fold decrease in miltefosine IC50 at 6 uM after 72 hrs by MTT assay. It counts as functional. The method in brief:
(§1)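 MDR L. tropica promastigotes given increasing DNM or miltefosine concentrations, with or without 6 µM modulator, for 72 h at 28 °C. Viability measured by MTT absorbance at 540 nm. IC50 taken for each condition. Reversal index is drug IC50 without modulator divided by IC50 with it. Three independent experiments.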
A general note: Formazan colour is commonly taken as a measure of viable cells.

In assay [2] the test system is Leishmania tropica. Briefly: Potentiation of daunomycin-induced antileishmanial activity against promastigotes of multidrug-resistant Leishmania tropica assessed as fold decrease in daunomycin IC50 at 6 uM after 72 hrs by MTT assay. The class given is functional. The method in brief: as §1
For assay [3], the system named is Leishmania tropica. Briefly: Potentiation of daunomycin-induced antileishmanial activity against promastigotes of multidrug-resistant Leishmania tropica at 3 to 8 uM after 72 hrs by MTT assay. It counts as functional, organism-based.
The test system of assay [4] is Leishmania tropica. Briefly: Antileishmanial activity against promastigotes of multidrug-resistant Leishmania tropica after 72 hrs by MTT assay. The class given is functional, organism-based. The method in brief: (§2)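 Promastigotes of wild-type L. tropica LRC clone or DNM-selected MDR line (kept in 150 µM DNM or 30 µM MLF), grown at 28 °C in modified RPMI 1640 with 20% heat-inactivated FBS. Exposed to compounds without DNM for 72 h at 28 °C. Viability read by MTT absorbance at 540 nm, expressed relative to untreated parasites.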

The subject of assay [5] is Leishmania tropica. Briefly: Resistance ratio of IC50 for multidrug-resistant Leishmania tropica and IC50 for wild type Leishmania tropica LRC. It counts as functional. The method in brief: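 DNM-selected MDR and parental wild-type L. tropica promastigotes treated with increasing drug concentrations for 72 h at 28 °C. Viability read by MTT at 540 nm. Ratio of MDR IC50 to parental IC50 calculated.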

For assay [6], the system named is Leishmania tropica. Briefly: Antileishmanial activity against promastigotes of wild type Leishmania tropica LRC after 72 hrs by MTT assay. It counts as functional, organism-based. The method in brief: as §2

Consider `COC(=O)C1=C(C)N2CCO[C@@]2(C)[C@@H](CO)[C@@H]1c1cccc([N+](=O)[O-])c1` (racemic), for which, in the assay on THP-1, the IC50 was above 400 µM.
For the molecule `CC(=O)O[C@H]1C[C@](C)(O)[C@]23OC(C)(C)[C@H](C[C@H](OC(=O)c4ccco4)[C@]2(C)[C@H]1OC(C)=O)[C@H]3OC(=O)c1ccco1`, the “fold change (FC)” value is reported as 6 in the assay on Leishmania tropica [1] and 4.7 in the assay with Leishmania tropica [2].
As to `COC(=O)C1=C(C)N2CCO[C@@]2(C)[C@@H](C(=O)OC)[C@@H]1c1cccc([N+](=O)[O-])c1` (racemic), in the assay with Leishmania tropica [3], the result was Active. For the same molecule, the “fold change (FC)” value in the assay on Leishmania tropica [1] stood at 3.4; in the assay on Leishmania tropica [2] it was 3.9. Further, the IC50 in the assay on THP-1 was above 400 µM.
In the case of `COC(=O)C1=C(C)N2CCO[C@@]2(C)[C@@H](C(=O)OC)[C@@H]1c1ccc[nH]1` (racemic), the result in the assay with Leishmania tropica [3] was Active. The “fold change (FC)” value is 1.9 with Leishmania tropica [1] and 1.3 in the assay with Leishmania tropica [2]. The IC50 in the assay with THP-1 was above 400 µM.
For `COC(=O)C1=C(C)N2C[C@H](C)O[C@@]2(C)[C@@H](C(=O)OC)[C@@H]1c1cccc(Cl)c1`, in the assay on THP-1, the IC50 is above 400 µM. In addition, in the assay with Leishmania tropica [2], the “fold change (FC)” value is above 6.
For `COC(=O)C1=C(C)N2CCO[C@@]2(C)[C@@H](C(=O)OC)[C@@H]1c1ccco1` (racemic), the IC50 in the assay with THP-1 is above 400 µM.
`COC(=O)C1=C(C)N2CCO[C@@]2(C)[C@@H](C(=O)OCc2ccccc2)[C@@H]1c1cccc([N+](=O)[O-])c1` (racemic) yielded an IC50 with THP-1 above 400 µM.
For the molecule `COC(=O)C1=C(C)N2C[C@@H](C)O[C@]2(C)[C@H](C(=O)OC(C)(C)C)[C@H]1c1cccc(Cl)c1`, the “fold change (FC)” value in the assay with Leishmania tropica [1] worked out at 8.7. In the assay on THP-1, the IC50 is above 400 µM.
With `COC(=O)C1=C(C)N2CCS[C@@]2(C)[C@@H](C(=O)OC)[C@@H]1c1cccc(Cl)c1` (racemic), the outcome in the assay on Leishmania tropica [3] was Active. Also, the “fold change (FC)” value in the assay with Leishmania tropica [1] is listed as 3.5; in the assay on Leishmania tropica [2] it was 2.2. The same molecule gave an IC50 in the assay on THP-1 above 400 µM.
Regarding `C=CCOC(=O)[C@H]1[C@H](c2cccc(Cl)c2)C(C(=O)OC)=C(C)N2CCO[C@@]12C` (racemic), the “fold change (FC)” value in the assay on Leishmania tropica [2] is reported as above 5.
Take `COC(=O)C1=C(C)N2CCCO[C@@]2(C)[C@@H](C(=O)OC)[C@@H]1c1cccc(Cl)c1` (racemic): in the assay on Leishmania tropica [3], the result was Active. Moreover, the “fold change (FC)” value in the assay on Leishmania tropica [1] came out at 1.5; in the assay with Leishmania tropica [2] it was 3.2. In addition, the IC50 with THP-1 was above 400 µM.
As to `COc1cccc2c1C(=O)c1c(O)c3c(c(O)c1C2=O)C[C@@](O)(C(C)=O)C[C@@H]3O[C@H]1C[C@H](N)[C@H](O)[C@H](C)O1` [DAUNORUBICIN], the IC50 in the assay with Leishmania tropica [4] came out at 180 µM; with THP-1, 26.9 µM; in the assay with Leishmania tropica [6] it was 2.8 µM. Also, the “Ratio IC50” value in the assay with Leishmania tropica [5] stood at 64.
Turning to `COC(=O)C1=C(C)N2CCO[C@@]2(C)[C@@H](C(=O)OCc2ccccc2)[C@@H]1c1cccc(Cl)c1` (racemic), the IC50 with THP-1 was above 400 µM.
Take `CCCCCCCCCCCCCCCCOP(=O)([O-])OCC[N+](C)(C)C` [MILTEFOSINE]: the figures for the half-inhibitory concentration (IC50) in the assay on Leishmania tropica [4], in the assay with THP-1 and with Leishmania tropica [6] were 240 µM, 7 µM and 10.9 µM, respectively. Further, in the assay with Leishmania tropica [5], the “Ratio IC50” value is listed as 22.
In the assay with THP-1, `COC(=O)C1=C(C)N2C(=O)[C@H](C)O[C@@]2(C)[C@@H](C(=O)OC)[C@@H]1c1cccc(Cl)c1` (racemic) had an IC50 above 400 µM.

The values above are taken from ChEMBL document CHEMBL2146369, “Oxazolo[3,2-a]pyridine. A new structural scaffold for the reversal of multi-drug resistance in Leishmania” (Bioorg Med Chem Lett, 2012).
